Experimental data published in ChEMBL document CHEMBL1123468, “Synthesis and antiviral activity of (E)-5-(2-bromovinyl)uracil and (E)-5-(2-bromovinyl)uridine” (1986).
Converted amounts (≈) assume the structure as drawn.

Columns and labels:
BSC-1 = assay: The compound was tested for its antiviral activity against HSV-1 (KOS) virus in BS-C-1A cell line; type: functional, Cercopithecidae; details: Chlorocebus aethiops
Outline: (§1)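 Virus-induced cytopathogenicity in cell culture, scored microscopically. The value is the minimum concentration that cuts viral cytopathogenicity by 50%. Normal cell morphology was also checked microscopically at up to 400 μg/mL.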

E6SM [1] = assay: The compound was tested for its antiviral activity against HSV-1 (KOS) virus in E6SM cell line; type: functional; details: Homo sapiens; outline: as §1
E6SM [2] = assay: The concentration required to reduce the cytopathogenicity of HSV-1 (KOS) in E6SM cell culture by 50% in presence of 100 ug/mL dThd; type: functional; details: Homo sapiens
Outline: (§2)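 E6SM cells infected with HSV-1 (KOS), with dThd added to the culture medium at the stated concentration. The value is the minimum concentration that reduces viral cytopathogenicity by 50%.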

E6SM [3] = assay: The concentration required to reduce the cytopathogenicity of HSV-1 (KOS) in E6SM cell culture by 50% in presence of 100 ug/mL of Urd; type: functional; details: Homo sapiens
Outline: (§3)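 E6SM cells infected with HSV-1 (KOS), with Urd or dUrd added alone or together with 6-aminothymine (50 μg/mL). The value is the minimum concentration that reduces viral cytopathogenicity by 50%.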

E6SM [4] = assay: The concentration required to reduce the cytopathogenicity of HSV-1 (KOS) in E6SM cell culture by 50% in presence of 100 ug/mL of Urd and 50 ug/mL of 6-aminothymine; type: functional; details: Homo sapiens; outline: as §3
E6SM [5] = assay: The concentration required to reduce the cytopathogenicity of HSV-1 (KOS) in E6SM cell culture by 50% in presence of 100 ug/mL of dUrd; type: functional; details: Homo sapiens; outline: as §3
E6SM [6] = assay: The concentration required to reduce the cytopathogenicity of HSV-1 (KOS) in E6SM cell culture by 50% in presence of 100 ug/mL of dUrd and 50 ug/mL of 6-aminothymine; type: functional; details: Homo sapiens; outline: as §3
E6SM [7] = assay: The compound was tested for its antiviral activity against HSV-1 (F) virus in E6SM cell culture; type: functional; details: Homo sapiens; outline: as §1
E6SM [8] = assay: The concentration required to reduce the cytopathogenicity of HSV-1 (KOS) in E6SM cell culture by 50% in presence of 50 ug/mL of 6-aminothymine; type: functional; details: Homo sapiens
Outline: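 E6SM cultures were infected with HSV-1 strain KOS. 6-Aminothymine or benzylacyclouridine was present in the medium together with the test compound. The value is the minimum concentration giving 50% reduction of viral cytopathogenicity, scored by the earlier-described cytopathogenicity inhibition procedure.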

E6SM [9] = assay: The compound was tested for its antiviral activity against HSV-1 (KOS) virus in E6SM cell culture; type: functional; details: Homo sapiens; outline: as §1
E6SM [10] = assay: The compound was tested for its antiviral activity against HSV-1 (McIntyre) virus in E6SM cell culture; type: functional; details: Homo sapiens; outline: as §1
E6SM [11] = assay: The compound was tested for its antiviral activity against HSV-2 (196) virus in E6SM cell culture; type: functional; details: Homo sapiens; outline: as §1
E6SM [12] = assay: The compound was tested for its antiviral activity against HSV-2 (Lyons) virus in E6SM cell culture; type: functional; details: Homo sapiens; outline: as §1
E6SM [13] = assay: The compound was tested for its antiviral activity against TK-HSV-1 (B2006) virus in E6SM cell culture; type: functional; details: Homo sapiens; outline: as §1
E6SM [14] = assay: The compound was tested for its antiviral activity against vaccinia virus in E6SM cell culture; type: functional; details: Homo sapiens; outline: as §1
E6SM [15] = assay: The concentration required to reduce the cytopathogenicity of HSV-1 (KOS) in E6SM cell culture by 50% in absence of dUrd; type: functional; details: Homo sapiens; outline: as §3
E6SM [16] = assay: The concentration required to reduce the cytopathogenicity of HSV-1 (KOS) in E6SM cell culture by 50% in presence of 1 ug/mL dThd; type: functional; details: Homo sapiens; outline: as §2
E6SM [17] = assay: The concentration required to reduce the cytopathogenicity of HSV-1 (KOS) in E6SM cell culture by 50% in presence of 1 ug/mL of Urd and 50 ug/mL of 6-aminothymine; type: functional; details: Homo sapiens; outline: as §3
E6SM [18] = assay: The concentration required to reduce the cytopathogenicity of HSV-1 (KOS) in E6SM cell culture by 50% in presence of 1 ug/mL of dUrd; type: functional; details: Homo sapiens; outline: as §3
E6SM [19] = assay: The concentration required to reduce the cytopathogenicity of HSV-1 (KOS) in E6SM cell culture by 50% in presence of 1 ug/mL of dUrd and 50 ug/mL of 6-aminothymine; type: functional; details: Homo sapiens; outline: as §3
E6SM [20] = assay: The concentration required to reduce the cytopathogenicity of HSV-1 (KOS) in E6SM cell culture by 50% in presence of 10 ug/mL of Urd; type: functional; details: Homo sapiens; outline: as §3
E6SM [21] = assay: The concentration required to reduce the cytopathogenicity of HSV-1 (KOS) in E6SM cell culture by 50% in presence of 10 ug/mL of Urd and 50 ug/mL of 6-aminothymine,; type: functional; details: Homo sapiens; outline: as §3
E6SM [22] = assay: The concentration required to reduce the cytopathogenicity of HSV-1 (KOS) in E6SM cell culture by 50% in presence of 3 ug/mL dThd; type: functional; details: Homo sapiens; outline: as §2
E6SM [23] = assay: The concentration required to reduce the cytopathogenicity of HSV-1 (KOS) in E6SM cell culture by 50% in presence of 30 ug/mL dThd; type: functional; details: Homo sapiens
Outline: (§4)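 Thymidine (dThd) was added to the E6SM culture medium alongside the test compound, and cells were infected with HSV-1 strain KOS. The endpoint is the minimum inhibitory concentration that reduces viral cytopathogenicity by 50%. The cytopathogenicity inhibition procedure follows the earlier-described method.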

E6SM [24] = assay: The concentration required to reduce the cytopathogenicity of HSV-1 (KOS) in E6SM cell culture by 50% in presence of 300 ug/mL dThd; type: functional; details: Homo sapiens; outline: as §4
E1 SM = assay: The compound was tested for its antiviral activity against HSV-1 (KOS) virus in E1SM cell line; type: functional, Homo sapiens; outline: as §1
E6SM [25] = assay: The concentration required to reduce the cytopathogenicity of HSV-1 (KOS) in E6SM cell culture by 50% in presence of 10 ug/mL of dUrd; type: functional; details: Homo sapiens; outline: as §3
HEp-2 = assay: The compound was tested for its antiviral activity against HSV-1 (KOS) virus in HEp-2M cell line; type: functional; details: Homo sapiens; outline: as §1
HSF (VGS) = assay: The compound was tested for its antiviral activity against HSV-1 (KOS) virus in HSF (VGS) cell line; type: functional; details: Homo sapiens; outline: as §1
Mo = assay: The compound was tested for its antiviral activity against HSV-1 (KOS) virus in MO cell line; type: functional; details: Homo sapiens; outline: as §1
Vero = assay: The compound was tested for its antiviral activity against HSV-1 (KOS) virus in vero cell line; type: functional; details: Chlorocebus sabaeus; outline: as §1
HeLa = assay: The compound was tested for its antiviral activity against HSV-1 (KOS) virus in HeLa cell line; type: functional; details: Homo sapiens; outline: as §1
E6SM [26] = assay: The concentration required to reduce the cytopathogenicity of HSV-1 (KOS) in E6SM cell culture by 50% in presence of 10 ug/mL of dUrd and 50 ug/mL of 6-aminothymine; type: functional; details: Homo sapiens; outline: as §3
BALB/3T3 = assay: The compound was tested for its antiviral activity against HSV-1 (KOS) virus in BALB/3T3 cell line; details: Mus musculus

Structure (SMILES) | MIC50 (BSC-1) | MIC50 (E6SM [1]) | MIC50 (E6SM [2]) | MIC50 (E6SM [3]) | MIC50 (E6SM [4]) | MIC50 (E6SM [5]) | MIC50 (E6SM [6]) | MIC50 (E6SM [7]) | MIC50 (E6SM [8]) | MIC50 (E6SM [9]) | MIC50 (E6SM [10]) | MIC50 (E6SM [11]) | MIC50 (E6SM [12]) | MIC50 (E6SM [13]) | MIC50 (E6SM [14]) | MIC50 (E6SM [15]) | MIC50 (E6SM [16]) | MIC50 (E6SM [17]) | MIC50 (E6SM [18]) | MIC50 (E6SM [19]) | also measured
Oc1ncc(/C=C/Br)c(O)n1 | > 400 µg/mL | 7 µg/mL (≈ 32.3 µM) | > 400 µg/mL | 4 µg/mL | > 400 µg/mL | 0.7 µg/mL | 7 µg/mL | 4 µg/mL (≈ 18.4 µM) | > 400 µg/mL | 7 µg/mL (≈ 32.3 µM) | 4 µg/mL (≈ 18.4 µM) | > 400 µg/mL | > 400 µg/mL | > 200 µg/mL | > 400 µg/mL | 7 µg/mL (≈ 32.3 µM) | 7 µg/mL | > 400 µg/mL | 10 µg/mL | > 400 µg/mL | MIC50 (E6SM [20]): 7 µg/mL; MIC50 (E6SM [21]): > 400 µg/mL; MIC50 (E6SM [22]): 4 µg/mL; MIC50 (E6SM [23]): > 400 µg/mL; MIC50 (E6SM [24]): > 400 µg/mL; MIC50 (E1 SM): 7 µg/mL (≈ 32.3 µM); MIC50 (E6SM [25]): 0.7 µg/mL; MIC50 (HEp-2): > 200 µg/mL; MIC50 (HSF (VGS)): 7 µg/mL (≈ 32.3 µM); MIC50 (Mo): > 400 µg/mL; MIC50 (Vero): > 400 µg/mL; MIC50 (HeLa): 2 µg/mL (≈ 9.22 µM); MIC50 (E6SM [26]): 10 µg/mL; MIC50 (BALB/3T3): > 400 µg/mL
O=c1[nH]c(=O)n([C@H]2C[C@H](O)[C@@H](CO)O2)cc1/C=C/Br [BRIVUDINE] | 0.2 µg/mL (≈ 0.6 µM) | 0.02 µg/mL (≈ 0.06 µM) | 300 µg/mL | 0.02 µg/mL | 0.02 µg/mL | 0.2 µg/mL | 0.2 µg/mL | 0.02 µg/mL (≈ 0.06 µM) | 0.01 µg/mL | 0.02 µg/mL (≈ 0.06 µM) | 0.02 µg/mL (≈ 0.06 µM) | 10 µg/mL (≈ 30 µM) | 4 µg/mL (≈ 12 µM) | 40 µg/mL (≈ 120 µM) | 7 µg/mL (≈ 21 µM) | 0.02 µg/mL (≈ 0.06 µM) | 0.02 µg/mL | 0.02 µg/mL | 0.01 µg/mL | 0.01 µg/mL | MIC50 (E6SM [20]): 0.04 µg/mL; MIC50 (E6SM [21]): 0.04 µg/mL; MIC50 (E6SM [22]): 0.02 µg/mL; MIC50 (E6SM [23]): 70 µg/mL; MIC50 (E6SM [24]): > 400 µg/mL; MIC50 (E1 SM): 0.02 µg/mL (≈ 0.06 µM); MIC50 (E6SM [25]): 0.02 µg/mL; MIC50 (HEp-2): 0.2 µg/mL (≈ 0.6 µM); MIC50 (HSF (VGS)): 0.04 µg/mL (≈ 0.12 µM); MIC50 (Mo): 0.007 µg/mL (≈ 0.021 µM); MIC50 (Vero): 0.4 µg/mL (≈ 1.2 µM); MIC50 (HeLa): 0.04 µg/mL (≈ 0.12 µM); MIC50 (E6SM [26]): 0.02 µg/mL; MIC50 (BALB/3T3): 0.1 µg/mL (≈ 0.3 µM)
